This note sets out measurements from ChEMBL document CHEMBL1127019, “(S)-N-tert-butyl-3-(4-(2-methoxyphenyl)-piperazin-1-yl)-2-phenylpropanamide [(S)-WAY-100135]: a selective antagonist at presynaptic and postsynaptic 5-HT1A receptors” (J Med Chem, 1993).

Where only a bound is given, the exact number is not on record here.

Experiment [1] has as its target D(2) dopamine receptor (Rattus norvegicus) (UniProt P61169). The experiment in a line: In vitro binding affinity towards the dopamine receptor D2 at 10 e-6 M. The gist of the method: (§1)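 Radioligand binding in vitro. Values are mean percent inhibition at 10⁻⁶ M, from at least three experiments each run in triplicate.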
For experiment [2], the target named is Adrenergic receptor alpha-2 (Rattus norvegicus) (UniProt P22086+P19328+P22909). In words: In vitro binding affinity towards the noradrenergic alpha-2 receptor at 10 e-6 M. It counts as protein assay. The gist of the method: as §1
Experiment [3] deals with T1, 5-hydroxytryptamine receptor 2C (Rattus norvegicus) (UniProt P08909).
T1 sequence (whole entry): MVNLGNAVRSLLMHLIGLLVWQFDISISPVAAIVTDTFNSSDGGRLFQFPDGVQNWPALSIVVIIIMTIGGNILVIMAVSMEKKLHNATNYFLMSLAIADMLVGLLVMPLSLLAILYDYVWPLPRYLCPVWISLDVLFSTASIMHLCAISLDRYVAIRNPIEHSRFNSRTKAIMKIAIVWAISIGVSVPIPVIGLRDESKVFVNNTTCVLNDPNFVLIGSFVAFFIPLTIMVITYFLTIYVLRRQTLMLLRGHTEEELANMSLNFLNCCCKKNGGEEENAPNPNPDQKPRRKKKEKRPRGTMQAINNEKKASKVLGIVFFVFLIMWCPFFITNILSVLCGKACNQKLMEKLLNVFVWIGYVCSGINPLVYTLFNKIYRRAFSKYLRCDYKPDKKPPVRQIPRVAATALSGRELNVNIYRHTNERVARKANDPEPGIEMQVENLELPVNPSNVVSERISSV
In words: In vitro binding affinity towards the 5-hydroxytryptamine 1C receptor at 10 e-6 M. The gist of the method: as §1

The target in experiment [4] is D(1A) dopamine receptor (Rattus norvegicus) (UniProt P18901). The experiment in a line: In vitro binding affinity towards the dopamine receptor D1 at 10 e-6 M. In a few lines:
as §1

Experiment [5] has as its target 5-hydroxytryptamine receptor 1B (Rattus norvegicus) (UniProt P28564). In words: In vitro binding affinity towards the 5-hydroxytryptamine 1B receptor at 10 e-6 M. The gist of the method: as §1
For experiment [6], the target named is Adrenergic receptor beta (Rattus norvegicus) (UniProt P18090+P10608+P26255). The experiment in a line: (§2) In vitro binding affinity towards the noradrenergic beta receptor at 10 e-6 M. It counts as protein assay. In a few lines: (§3)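 Radioligand binding at the receptor site, run at 10⁻⁶ M. Reported as mean percent inhibition from at least three experiments, each performed in triplicate.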

In experiment [7] the test system is Rattus norvegicus. In words: Decrease in hippocampal level of 5-HT at preinjection of 1 mg/kg, sc. Format: functional, Hippocampus. The settings on record: route subcutaneous.
For the next experiment, the target named is Adrenergic receptor beta (Rattus norvegicus, UniProt P18090+P10608+P26255). The description is as §2. Format: protein assay. The gist of the method: as §3
Experiment [8] addresses T2, 5-hydroxytryptamine receptor 1A (Rattus norvegicus, UniProt P19327).
T2 sequence (P19327 whole entry): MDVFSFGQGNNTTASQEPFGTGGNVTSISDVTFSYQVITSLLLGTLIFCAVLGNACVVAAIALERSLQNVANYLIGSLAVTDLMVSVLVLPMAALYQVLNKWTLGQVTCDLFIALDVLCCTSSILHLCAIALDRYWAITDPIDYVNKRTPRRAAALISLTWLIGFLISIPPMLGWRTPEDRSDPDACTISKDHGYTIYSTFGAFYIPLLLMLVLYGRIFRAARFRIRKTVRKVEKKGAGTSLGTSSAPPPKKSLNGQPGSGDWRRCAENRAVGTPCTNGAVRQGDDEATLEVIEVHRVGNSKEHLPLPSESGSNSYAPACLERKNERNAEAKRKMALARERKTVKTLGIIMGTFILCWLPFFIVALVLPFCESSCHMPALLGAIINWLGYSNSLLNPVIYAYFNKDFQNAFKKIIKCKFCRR
The experiment in a line: In vitro binding affinity towards the 5-hydroxytryptamine 1A receptor was evaluated. The gist of the method: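 Receptor binding at the 5-HT1A site, reported as IC50. Each value is the mean IC50 ± standard error of at least three experiments, each run in triplicate.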

For experiment [9], the target named is T3, Adrenergic receptor alpha-1 (Rattus norvegicus, UniProt P15823+P23944+P43140).
T3 sequence (P15823 whole entry): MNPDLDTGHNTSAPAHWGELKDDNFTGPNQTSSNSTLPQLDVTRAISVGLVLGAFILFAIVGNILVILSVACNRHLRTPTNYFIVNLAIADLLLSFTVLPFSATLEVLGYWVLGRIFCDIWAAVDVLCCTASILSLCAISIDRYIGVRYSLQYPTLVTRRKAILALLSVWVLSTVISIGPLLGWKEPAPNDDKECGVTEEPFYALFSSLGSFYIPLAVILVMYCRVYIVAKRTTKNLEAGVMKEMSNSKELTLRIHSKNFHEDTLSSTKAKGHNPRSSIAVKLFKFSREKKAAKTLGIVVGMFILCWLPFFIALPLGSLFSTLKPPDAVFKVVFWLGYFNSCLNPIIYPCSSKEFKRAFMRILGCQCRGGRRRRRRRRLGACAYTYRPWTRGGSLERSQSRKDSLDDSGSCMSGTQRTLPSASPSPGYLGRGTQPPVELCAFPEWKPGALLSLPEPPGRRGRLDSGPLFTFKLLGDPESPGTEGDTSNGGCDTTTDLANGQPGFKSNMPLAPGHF
T3 sequence (P23944 whole entry): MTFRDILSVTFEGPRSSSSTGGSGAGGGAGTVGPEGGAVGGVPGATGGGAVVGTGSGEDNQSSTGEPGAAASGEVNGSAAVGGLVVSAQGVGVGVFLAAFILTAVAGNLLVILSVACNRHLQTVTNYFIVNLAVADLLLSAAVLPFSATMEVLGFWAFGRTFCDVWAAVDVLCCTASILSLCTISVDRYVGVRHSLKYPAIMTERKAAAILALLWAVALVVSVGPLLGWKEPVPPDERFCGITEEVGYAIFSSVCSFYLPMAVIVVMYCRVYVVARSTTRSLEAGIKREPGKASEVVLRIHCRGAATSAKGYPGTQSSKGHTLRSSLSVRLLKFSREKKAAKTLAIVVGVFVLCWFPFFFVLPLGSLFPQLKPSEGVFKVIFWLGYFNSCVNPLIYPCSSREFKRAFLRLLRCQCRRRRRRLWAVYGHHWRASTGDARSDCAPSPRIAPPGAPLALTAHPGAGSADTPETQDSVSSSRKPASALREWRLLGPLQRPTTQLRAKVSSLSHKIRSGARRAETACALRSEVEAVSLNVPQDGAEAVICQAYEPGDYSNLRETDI
T3 sequence (P43140 whole entry): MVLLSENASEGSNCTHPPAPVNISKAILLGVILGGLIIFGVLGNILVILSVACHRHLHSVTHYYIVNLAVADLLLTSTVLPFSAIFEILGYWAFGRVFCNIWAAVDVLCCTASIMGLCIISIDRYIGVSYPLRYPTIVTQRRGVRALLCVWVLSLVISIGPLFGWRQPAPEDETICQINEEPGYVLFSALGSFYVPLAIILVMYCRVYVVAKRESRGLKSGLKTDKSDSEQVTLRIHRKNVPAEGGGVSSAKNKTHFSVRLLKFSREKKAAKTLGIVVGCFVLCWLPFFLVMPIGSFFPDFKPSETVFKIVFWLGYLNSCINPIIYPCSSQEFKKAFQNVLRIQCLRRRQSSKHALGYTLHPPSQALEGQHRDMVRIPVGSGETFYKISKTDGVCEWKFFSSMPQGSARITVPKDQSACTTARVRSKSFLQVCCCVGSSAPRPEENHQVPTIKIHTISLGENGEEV
The experiment in a line: In vitro binding affinity towards the anor-adrenergic alpha-1 receptor at 10 e-6 M. Format: protein assay. In a few lines: as §1

The test system of experiment [10] is Rattus norvegicus. The experiment in a line: Minimum effective dose administered subcutaneously to block the effect of 8-hydroxy-DPAT. Format: functional. The gist of the method: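 Rats pretreated sc with vehicle or test agent, then given 8-OH-DPAT iv 30 min later to induce the behavioral syndrome. Groups of at least 10 rats were used, and the 8-OH-DPAT ED50 was determined by the sequential up/down method.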

Experiment [11] has as its target Serotonin 2 (5-HT2) receptor (Rattus norvegicus) (UniProt P30994+P08909+P14842). In words: (§4) In vitro binding affinity towards the 5-hydroxytryptamine 2 receptor at 10 e-6 M. It counts as protein assay. The gist of the method:
as §1

Experiment [12] addresses T3, Adrenergic receptor alpha-1. The experiment in a line: In vitro binding affinity towards the noradrenergic alpha-1 receptor at 10 e-6 M. Format: protein assay. The gist of the method:
as §1

Experiment [13] relates to Rattus norvegicus. The experiment in a line: Decrease in hippocampal level of 5-HTat preinjection of 0.1 mg/kg, sc. Format: functional, Hippocampus. The settings on record: route subcutaneous.
Experiment [14] has as its system Rattus norvegicus. In words: Decrease in hippocampal level of 5-HT at preinjection of 5 mg/kg, sc. Format: functional, Hippocampus. The settings on record: route subcutaneous. In a few lines: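 Microdialysis in conscious, freely moving rats. Test agent given sc, and extracellular 5-HT measured in hippocampus for up to 2.5 h after dosing. Values expressed as % of preinjection control levels.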

The target in experiment [15] is T3, Adrenergic receptor alpha-1. The experiment in a line: In vitro binding affinity towards the alpha-1 receptor at 10 e-6 M. It counts as protein assay. In a few lines:
as §1

Experiment [16] concerns the target Serotonin 2 (5-HT2) receptor (Rattus norvegicus, UniProt P30994+P08909+P14842). Described as §4. Format: protein assay. The gist of the method: as §1

Sequence of D(2) dopamine receptor (Rattus norvegicus) (P61169 whole entry): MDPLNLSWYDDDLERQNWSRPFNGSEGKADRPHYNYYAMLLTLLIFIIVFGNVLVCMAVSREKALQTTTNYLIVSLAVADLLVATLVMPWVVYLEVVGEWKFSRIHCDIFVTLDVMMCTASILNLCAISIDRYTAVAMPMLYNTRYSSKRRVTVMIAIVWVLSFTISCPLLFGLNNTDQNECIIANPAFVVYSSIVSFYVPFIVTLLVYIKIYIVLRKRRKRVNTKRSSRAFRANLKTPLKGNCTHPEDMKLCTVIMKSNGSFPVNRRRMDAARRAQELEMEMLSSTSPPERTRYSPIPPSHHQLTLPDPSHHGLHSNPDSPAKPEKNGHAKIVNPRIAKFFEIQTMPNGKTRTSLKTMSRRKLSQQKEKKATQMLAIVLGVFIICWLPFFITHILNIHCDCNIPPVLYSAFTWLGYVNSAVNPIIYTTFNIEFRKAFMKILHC
Sequence of 5-hydroxytryptamine receptor 1B (Rattus norvegicus) (P28564 whole entry): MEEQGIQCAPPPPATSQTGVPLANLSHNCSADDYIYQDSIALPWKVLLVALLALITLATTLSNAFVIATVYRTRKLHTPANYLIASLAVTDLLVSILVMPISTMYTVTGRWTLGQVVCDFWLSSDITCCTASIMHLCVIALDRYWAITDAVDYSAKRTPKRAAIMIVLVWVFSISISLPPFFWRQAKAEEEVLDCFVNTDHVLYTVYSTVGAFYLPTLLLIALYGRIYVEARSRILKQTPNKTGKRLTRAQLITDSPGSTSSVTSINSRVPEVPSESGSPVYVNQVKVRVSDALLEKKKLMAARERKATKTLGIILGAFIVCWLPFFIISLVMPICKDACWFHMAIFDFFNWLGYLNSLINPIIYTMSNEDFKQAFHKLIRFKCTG
Sequence of D(1A) dopamine receptor (Rattus norvegicus) (P18901 whole entry): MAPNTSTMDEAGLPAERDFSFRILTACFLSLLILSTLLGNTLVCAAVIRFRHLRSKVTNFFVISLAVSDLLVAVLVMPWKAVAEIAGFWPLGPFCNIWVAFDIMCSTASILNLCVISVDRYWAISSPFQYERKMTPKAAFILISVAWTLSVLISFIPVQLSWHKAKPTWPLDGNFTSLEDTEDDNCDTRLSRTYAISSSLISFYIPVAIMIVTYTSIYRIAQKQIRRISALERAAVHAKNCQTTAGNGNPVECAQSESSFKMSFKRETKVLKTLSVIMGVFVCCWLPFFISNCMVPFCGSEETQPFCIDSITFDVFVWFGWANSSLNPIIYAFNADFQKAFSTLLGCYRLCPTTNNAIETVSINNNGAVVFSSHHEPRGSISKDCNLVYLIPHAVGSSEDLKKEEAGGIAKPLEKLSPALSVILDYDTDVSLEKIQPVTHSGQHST
Sequence of Serotonin 2 (5-HT2) receptor (Rattus norvegicus) (P14842 whole entry, looked up, one chain of several): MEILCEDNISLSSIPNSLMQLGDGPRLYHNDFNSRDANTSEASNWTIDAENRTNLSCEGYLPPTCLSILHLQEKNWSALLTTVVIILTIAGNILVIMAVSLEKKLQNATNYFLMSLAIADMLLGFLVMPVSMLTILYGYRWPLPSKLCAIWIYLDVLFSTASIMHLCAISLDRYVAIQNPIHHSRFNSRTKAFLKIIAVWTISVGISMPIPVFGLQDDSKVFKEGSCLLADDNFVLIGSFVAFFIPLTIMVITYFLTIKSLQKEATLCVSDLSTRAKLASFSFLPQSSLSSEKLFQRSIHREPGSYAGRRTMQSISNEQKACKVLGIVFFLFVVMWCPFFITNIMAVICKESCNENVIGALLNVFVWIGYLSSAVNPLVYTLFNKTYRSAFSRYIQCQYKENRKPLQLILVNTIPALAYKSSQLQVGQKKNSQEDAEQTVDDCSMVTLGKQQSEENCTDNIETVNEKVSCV
Sequence of Serotonin 2 (5-HT2) receptor (Rattus norvegicus) (P30994 whole entry, looked up, one chain of several): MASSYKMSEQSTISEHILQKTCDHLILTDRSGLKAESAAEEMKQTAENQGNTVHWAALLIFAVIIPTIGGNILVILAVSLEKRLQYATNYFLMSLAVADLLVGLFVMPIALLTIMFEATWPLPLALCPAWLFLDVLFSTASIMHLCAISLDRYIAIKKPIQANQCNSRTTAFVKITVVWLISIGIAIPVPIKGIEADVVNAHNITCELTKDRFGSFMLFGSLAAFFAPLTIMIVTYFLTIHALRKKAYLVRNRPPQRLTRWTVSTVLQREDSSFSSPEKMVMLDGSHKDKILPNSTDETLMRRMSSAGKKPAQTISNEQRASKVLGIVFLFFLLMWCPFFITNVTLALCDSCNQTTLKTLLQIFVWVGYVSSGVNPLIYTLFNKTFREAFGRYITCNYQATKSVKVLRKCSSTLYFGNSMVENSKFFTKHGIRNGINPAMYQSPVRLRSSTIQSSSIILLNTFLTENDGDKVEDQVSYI

Broadly, the inhibition is how much of the control response was suppressed. Low readings indicate little suppression, high ones strong suppression. Regarding `COc1ccccc1N1CCN(C[C@@H](C(=O)NC(C)(C)C)c2ccccc2)CC1` [listing 1 of 2 here], the inhibition in [1] was 20%; in experiment [2], 11%; in experiment [3] it was 50%; in [4] it was 22%; in experiment [5] it was 22%; in [6], 12%.
In general, IC50 refers to the concentration that inhibits the measured activity by half. Low readings indicate greater potency, high ones weaker potency. In the experiment on Rattus norvegicus [7], `O=C1CC2(CCCC2)CC(=O)N1CCCCN1CCN(c2ncccn2)CC1` [BUSPIRONE] came in with a Decrease of 39.9%. In addition, the IC50 on Adrenergic receptor beta is reported as > 1000 nM.
For the molecule `COc1ccccc1N1CCN(CC(C(=O)NC(C)(C)C)c2ccccc2)CC1` (centres undefined), the inhibition in [1] was found to be 14%; in [2], 10%; in experiment [3], 37%; in experiment [4], 20%; in experiment [5], 27%; in [6] it was 20%. Besides, in experiment [11], the inhibition turned out to be 37%. In addition, the IC50 in experiment [8] stood at 33.9 nM; in experiment [9] it was 1491 nM. Moreover, the minimal effective dose in the experiment on Rattus norvegicus [10] (Rattus norvegicus, sc, read-out: MED) worked out at 3 mg/kg.
In the experiment on Rattus norvegicus [10], `COc1ccccc1N1CCN(C[C@@H](C(=O)NC(C)(C)C)c2ccccc2)CC1` (stereo in doubt; (R)-5) returned an MED of 10 mg/kg.
On the same count and under the same terms, the figure for `COc1ccccc1N1CCN(C[C@@H](C(=O)NC(C)(C)C)c2ccccc2)CC1` (stereo in doubt; (S)-5) is 1 mg/kg.
Turning to `COc1ccccc1N1CCN(C[C@H](C(=O)NC(C)(C)C)c2ccccc2)CC1`, the inhibition in experiment [1] was determined as 4%; in experiment [2], 7%; in experiment [3], 14%; in experiment [4], 2%; in [5], 21%; in experiment [6], 7%. Moreover, in experiment [11], the inhibition stood at 13%. The IC50 in [8] is 437 nM; in experiment [12] it was 2781 nM.
Take `CCCN(CCC)C1CCc2cccc(O)c2C1` (centres undefined) [8-OH-DPAT]: in the experiment with Rattus norvegicus [13], the Decrease worked out at 19.2%.
Consider `COc1ccccc1N1CCN(CCN2C(=O)CC3(CCCC3)CC2=O)CC1.Cl.Cl`, for which, in the experiment with Rattus norvegicus [14], the Decrease came out at 37.6%.
As for `COc1ccccc1N1CCN(C[C@@H](C(=O)NC(C)(C)C)c2ccccc2)CC1` [listing 2 of 2 here], the results for the IC50 in [15], in [8] and in experiment [16] were 1878 nM, 15.5 nM and 1393 nM, respectively.
